High-throughput results from PubChem BioAssay.
Most compounds without a hit are left out; they make up all but 4.4% or so of the library.
MPTP inh = blocks calcium-induced mitochondrial swelling | isolated mouse mitochondria, Ca2+ swelling absorbance, 30 min | inhibition, % at 10 µM | 1.4% of 360,000 active;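 active means inhibition of 50% or more, scaled per plate between neutral and stimulator controls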;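 further: 0% = DMSO wells given calcium and 100% = 1 mM EGTA wells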
SENP1 inh = SENP1 (human) catalytic domain inhibition | recombinant SENP1 catalytic domain, CyPet-SUMO1-YPet FRET cleavage | AID 624204 | Q9P0U3 | inhibition, % at 10 µM | 0.21% of 360,000 active;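 active means inhibition at least 30% at 10 µM, raw YFP signal under a set limit, fluorescence ratio 0.5 to 1.5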;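 further: 0% = enzyme with DMSO and 100% = no enzyme wells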
Target sequence (Q9P0U3 419-644 limits assumed): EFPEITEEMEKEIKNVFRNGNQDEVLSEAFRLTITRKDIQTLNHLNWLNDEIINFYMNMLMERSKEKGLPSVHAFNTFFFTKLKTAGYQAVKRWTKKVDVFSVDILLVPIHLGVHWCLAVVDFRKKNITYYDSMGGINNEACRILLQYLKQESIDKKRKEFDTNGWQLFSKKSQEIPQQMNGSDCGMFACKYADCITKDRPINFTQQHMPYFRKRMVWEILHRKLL
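Test system: hSENP1 catalytic domain, recombinant; Amount: 20 pM final SENP1 enzyme; Medium: Tris pH 8 buffer plus EDTA, NaCl, BME, BSA, NP40, catalase; Schedule: 50 min enzyme reaction, room temperature, light-protected; Technique: FRET fluorescence in CFP and YFP emission channels; Controls: no-enzyme wells low, DMSO-plus-enzyme wells high control.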
EBI2 block = antagonists of human EBI2 receptor. P32249. AID 651636. 0.81% of 360,000 active. EBI2 beta-arrestin recruitment, luminescence, 7a,25-OHC stimulated. inhibition, % at 5 µM; in the data active means inhibition above about 38%;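 further: enzyme fragment complementation signal reports receptor beta-arrestin coupling in cells; 0% = agonist plus DMSO wells and 100% = wells without agonist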
Target sequence (P32249 whole entry, looked up, the tested form may be a part): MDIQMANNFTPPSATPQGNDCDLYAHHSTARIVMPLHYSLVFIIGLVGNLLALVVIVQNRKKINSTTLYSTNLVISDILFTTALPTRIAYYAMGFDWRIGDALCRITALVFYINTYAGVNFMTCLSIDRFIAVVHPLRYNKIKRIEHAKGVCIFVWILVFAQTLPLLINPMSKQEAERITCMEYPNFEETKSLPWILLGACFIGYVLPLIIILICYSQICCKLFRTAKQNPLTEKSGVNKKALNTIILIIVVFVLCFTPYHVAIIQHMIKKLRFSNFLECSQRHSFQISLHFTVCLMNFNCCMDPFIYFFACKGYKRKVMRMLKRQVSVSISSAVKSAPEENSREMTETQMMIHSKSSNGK
GRIN3A LBD mod = modulators (binders) of human NR3A ligand-binding domain; Tm shift relative to glycine control, % at 25 µM; 2.5% of 340,000 active; NR3A LBD differential scanning fluorimetry, Tm shift; 0% = protein alone, 100% = glycine-bound protein;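 active means melting temperature shift of at least 10% of the positive control shift, at one fixed dose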
Starred values were filed as active, the others as inactive; x = no result shown; ! = not active in a repeat.

SMILES	MPTP inh	SENP1 inh	EBI2 block	GRIN3A LBD mod
O=C(NCCN1CCCC1)C1CC(=O)N(C2CCCCC2)C1 (stereo unspecified)	-1.9	-3.0	-4.4	19.5*
Cc1cc([N+](=O)[O-])ccc1-c1ccc(/C=N/NC(=O)c2ccc(Br)o2)o1	-0.1	-19.7	-6.1	26.6*
Cc1ccccc1NC(=O)CSc1nc(O)cc(=O)n1C	0.7	1.8	0.4	12.5*
CCOc1ccc(-c2n[nH]c(C)c2-c2ccccc2OC)c(O)c1	2.0	-0.9	4.7	-15.5
CCc1nnc(NC(=O)c2ccc(-c3ccc(F)cc3)o2)s1	-0.7	-1.3	-1.6	16.4*
COc1ccc(CC(=O)N2CCc3cc(OC)c(OC)cc3C2O)cc1OC (stereo unspecified)	-0.5	-3.3	-2.2	10.3*
O=C(O)CN1C(=O)/C(=C\c2ccc(OC(=O)c3ccco3)cc2)SC1=S	-0.9	39.3*	1.0	3.4
CC(C)(C)OC(=O)NC(CCCCNC=O)C(=O)O (stereo unspecified)	0.5	1.7	-0.4	-2.0
NS(=O)(=O)c1ccc(CNc2ncnc3sccc23)cc1	-0.9	-61.2	-3.8	-4.0
Cc1c(C(=O)Nc2ccc(C(F)(F)F)cc2)sc2ncn(CC(=O)N3CCN(c4ccccn4)CC3)c(=O)c12	-0.6	1.3	-10.1	22.6*
Oc1ccc(-c2nccc(-c3ccc(Br)cc3)n2)cc1	2.7	-4.2	6.0	37.0*
O=C(Nc1cccc(S(=O)(=O)N2CCCC2)c1)c1cccc(OC(F)F)c1	0.7	-0.5	-1.1	-4.1
COc1ccc(CCC(=O)N2CCCC(Nc3ccccc3)C2)cc1OC (stereo unspecified)	21.2	2.2	5.8	1.1
O=C(Cc1ccc(Cl)cc1)OCc1nnc(-c2ccccc2)o1	-2.1	2.3	-2.9	3.3
CCOc1cccc(C(=O)N/N=C/c2coc3ccccc3c2=O)c1	-0.2	0.4	-2.8	3.3
Cc1c(C(=O)N(C)C2CCCCC2)sc2ncnc(N3CCN(c4ccccc4F)CC3)c12	-1.5	-1.3	18.5	-5.6
O=C(Nc1ccc(Cl)cc1C(F)(F)F)C(Sc1nnc(-c2cccs2)o1)c1ccccc1 (stereo unspecified)	16.6	-4.6	-9.2	21.9*
CCOC(=O)c1cc(-c2ccc(C)cc2)n(CCC(=O)N2CCN(c3ccccn3)CC2)c1C	-3.1	-1.2	2.4	12.6*
Cc1sc(NC(=O)CSc2nnc(C)c(=O)[nH]2)c(C#N)c1C	-0.5	0.6	-16.4	1.5
Cn1c(N)c(C(=O)COC(=O)CC(NC(=O)c2ccccc2Cl)c2ccccc2)c(=O)n(C)c1=O (stereo unspecified)	-0.5	-0.7	9.9	-3.5
CCCN(CC(=O)Nc1ccccc1C)C(=O)c1sc2ccccc2c1Cl	-0.9	-0.3	-3.6	-1.7
CC(=O)Nc1ccc(C23CC4CC(CC(C4)C2)C3)cc1	0.9	0.7	4.4	-6.3
CN1CCN(C(=O)c2cc(=O)c3cc(Cl)ccc3o2)CC1	-0.4	1.4	38.2	-3.0
O=C(COc1ccc(Cl)cc1)Nc1ccc(C(=O)O)cc1NC(=O)COc1ccc(Cl)cc1	1.6	1.3	-2.0	10.2*
COc1ccc(C/C(N)=N/OC(=O)c2cccc([N+](=O)[O-])c2)cc1	-0.2	1.6	-13.7	13.7*
SMILES	MPTP inh	SENP1 inh	EBI2 block	GRIN3A LBD mod
COc1cc(/C=N/NC(=O)c2cccc(S(=O)(=O)N3CCCC3)c2)ccc1O	-0.1	1.0	-4.2	14.8*
O=C1NC[C@@H](Cc2ccc(O)cc2)N(CCc2cc(C(F)(F)F)cc(C(F)(F)F)c2)C1=O	0.1	-1.1	0.4	x
O=C(CSc1nnc(-c2ccncc2)n1-c1ccccc1)NC1CC1	0.1	2.0	4.8	-0.8
CCCNC(=O)C[C@@H]1C[C@@H]2c3cc(NS(=O)(=O)c4ccc(OC)cc4)ccc3O[C@@H]2[C@@H](CO)O1	-0.3	0.7	-3.4	x
COc1ccc(-c2coc3c(C(=O)NCC(C)C)cccc23)c(C)c1	8.3	0.3	-4.8	x
COc1ccc(OCC(=O)c2c[nH]c3ccccc23)cc1	3.2	-8.2	-2.3	14.4*
CCC(=O)OCCNc1cc(Sc2nccn2C)c2nonc2c1[N+](=O)[O-]	-0.4	-22.7	52.9*	-4.2
CCN(C(=O)CSc1ccccn1)C1CCCCC1	-0.2	2.5	-1.4	0.5
S=C(NN=C(C1CC1)C1CC1)Nc1ccccc1	0.2	0.9	-8.6	11.2*
Cn1ncc2c(Nc3ccc(-c4ccccc4)cc3)ncnc21	1.1	1.5	5.8	3.6
Cc1ccc2oc(=O)c3cnn(CC(=O)NCCN(C)C)c3c2c1	-1.8	2.4	6.9	0.1
NC(=O)c1ccc(NS(=O)(=O)c2ccc(Br)s2)cc1	-0.6	-8.9	-14.2	-14.2
Cc1ccc(C)c(N(CC(=O)NC(C)(C)C)C(=O)CCC(=O)Nc2nccs2)c1	-1.2	1.0	-9.3	5.0
O=C(C1=COCCO1)N(Cc1nnc(-c2ccccc2Cl)o1)C1CC1	-1.0	-0.8	8.7	0.4
O=C(O)C1CSC(c2ccncc2)N1 (stereo unspecified)	-0.4	64.6*	-2.7	0.7
COc1ccc([N+](=O)[O-])cc1NC(=O)CC1SC(=Nc2cccc(C)c2C)N(/N=C/c2cccc(OC)c2OC)C1=O (stereo unspecified)	2.5	1.6	15.0	21.3*!
c1ccc2c3c([nH]c2c1)-c1[nH]ncc1CC3	15.5	-33.0	-22.9	29.9*
CCOc1ccccc1CN1CCN(CCCn2cccn2)CC1CCO (stereo unspecified)	-1.0	0.5	-6.4	1.8
O=C(CCN1CCCCCC1)Nc1ccc(F)c(F)c1	0.2	0.1	-10.5	673.0*
OC(CNCCC1C=Nc2ccccc21)Cn1c2ccc(Cl)cc2c2cc(Cl)ccc21 (stereo unspecified)	3.3	0.3	-5.8	27.5*
CS(=O)(=O)c1ccc2nc(NC(=O)c3cccc([N+](=O)[O-])c3)sc2c1	1.5	2.5	5.8	6.7
O=C(c1cnn(-c2ccccc2)c1)c1cc(Br)ccc1O	2.6	1.8	-18.3	-6.3
CC(C)C(NC(=O)c1ccc(F)cc1)C(=O)N1CCOCC1 (stereo unspecified)	1.0	2.8	0.8	2.5
Cc1ccc(NC(=O)C2SC(=Nc3ccccc3)C(C(=O)Nc3ccc(Cl)cc3)=C2N)cc1 (stereo unspecified)	28.8	-8.6	-1.5	16.7*
Nc1[nH]n(-c2ccccc2)c(=O)c1N=Nc1ccc2ncsc2c1	4.0	4.8	12.4	13.8*
COc1ccc(/C=C2/C(=O)N(c3ccccc3)N=C2C)cc1OC	1.6	3.4	7.6	0.8
O=C(NCCNC(=O)c1ccc(Br)o1)c1cccnc1	-0.8	-0.4	2.5	1.6
Cc1ccc(-n2c(CNc3ccc(C)c(Cl)c3)n[nH]c2=S)cc1	-0.1	0.6	0.5	-7.4
